Measured values published in ChEMBL document CHEMBL2034906, “Inhibition of tumor cells interacting with stromal cells by xanthones isolated from a Costa Rican Penicillium sp” (J Nat Prod, 2012).
pIC50: −log10 of the molar value.

Columns and labels:
[1] = Cytotoxicity against human 8226/DOX40 cells after 48 hrs by luminometric analysis; format: functional, cell-based
Outline: (§1)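 Tumor cells were cultured without HS-5 stromal cells and treated with increasing compound concentrations for 48 h. Luciferin substrate was added, cultures were incubated 30 min, and bioluminescence was read on a luminometer. Signal was normalized to the non-treated control, with each condition in quadruplicate, and IC50 was calculated.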

[2] = Cytotoxicity against human Farage cells after 48 hrs by luminometric analysis; format: functional, cell-based; outline: as §1
HT [3] = assay: Cytotoxicity against human HT cells after 48 hrs by luminometric analysis; format: functional, cell-based; outline: as §1
[4] = Cytotoxicity against human KMS34 cells after 48 hrs by luminometric analysis; format: functional, cell-based; settings: KMS-34, 48 h; outline: as §1
[5] = Cytotoxicity against human KU-812F cells after 48 hrs by luminometric analysis; format: functional, cell-based; outline: as §1
L-363 [6] = assay: Cytotoxicity against human L363 cells after 48 hrs by luminometric analysis; format: functional, cell-based; settings: L-363, 48 h; outline: as §1
MDA-MB-231 [7] = assay: Cytotoxicity against human MDA-MB-231 cells after 48 hrs by luminometric analysis; format: functional, cell-based; settings: MDA-MB-231, 48 h; outline: as §1
[8] = Cytotoxicity against human MM1S cells after 48 hrs by luminometric analysis; format: functional, cell-based; settings: MM1.S; outline: as §1
[9] = Cytotoxicity against human OCILY17R cells after 48 hrs by luminometric analysis; format: functional, cell-based; outline: as §1
[10] = Cytotoxicity against human OCI-My5 cells after 48 hrs by luminometric analysis; format: functional, cell-based; settings: OCI-My5, 48 h; outline: as §1
OPM-2 [11] = assay: Cytotoxicity against human OPM2 cells after 48 hrs by luminometric analysis; format: functional, cell-based; settings: OPM-2, 48 h; outline: as §1
PC-3 [12] = assay: Cytotoxicity against human PC3 cells after 48 hrs by luminometric analysis; format: functional, cell-based; settings: PC-3, 48 h; outline: as §1
RPMI-8226 [13] = assay: Cytotoxicity against human RPMI8226 cells after 48 hrs by luminometric analysis; format: functional, cell-based; settings: RPMI-8226, 48 h; outline: as §1
[14] = Cytotoxicity against human 8226/DOX40 cells after 48 hrs by luminometric analysis in presence of HS5 bone marrow stromal cells; format: functional, cell-based
Outline: (§2)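 Tumor cells were co-cultured with HS-5 bone marrow stromal cells. For non-adherent tumors, stroma was seeded overnight, then tumor cells were overlaid and treated the next day. For adherent tumors, stroma and tumor cells were plated together overnight, then treated. Cells received increasing compound concentrations for 48 h. Luciferin was added for 30 min and bioluminescence read. Signal was normalized to the untreated control, in quadruplicate, and IC50 was calculated.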

[15] = Cytotoxicity against human Farage cells after 48 hrs by luminometric analysis in presence of HS5 bone marrow stromal cells; format: functional, cell-based; outline: as §2
HT [16] = assay: Cytotoxicity against human HT cells after 48 hrs by luminometric analysis in presence of HS5 bone marrow stromal cells; format: functional, cell-based; outline: as §2
[17] = Cytotoxicity against human KMS34 cells after 48 hrs by luminometric analysis in presence of HS5 bone marrow stromal cells; format: functional, cell-based; settings: KMS-34, 48 h; outline: as §2
[18] = Cytotoxicity against human KU-812F cells after 48 hrs by luminometric analysis in presence of HS5 bone marrow stromal cells; format: functional, cell-based; outline: as §2
L-363 [19] = assay: Cytotoxicity against human L363 cells after 48 hrs by luminometric analysis in presence of HS5 bone marrow stromal cells; format: functional, cell-based; settings: L-363, 48 h; outline: as §2
MDA-MB-231 [20] = assay: Cytotoxicity against human MDA-MB-231 cells after 48 hrs by luminometric analysis in presence of HS5 bone marrow stromal cells; format: functional, cell-based; settings: MDA-MB-231, 48 h; outline: as §2
[21] = Cytotoxicity against human MM1S cells after 48 hrs by luminometric analysis in presence of HS5 bone marrow stromal cells; format: functional, cell-based; settings: MM1.S; outline: as §2
[22] = Cytotoxicity against human OCILY17R cells after 48 hrs by luminometric analysis in presence of HS5 bone marrow stromal cells; format: functional, cell-based; outline: as §2
[23] = Cytotoxicity against human OCI-My5 cells after 48 hrs by luminometric analysis in presence of HS5 bone marrow stromal cells; format: functional, cell-based; settings: OCI-My5, 48 h; outline: as §2
OPM-2 [24] = assay: Cytotoxicity against human OPM2 cells after 48 hrs by luminometric analysis in presence of HS5 bone marrow stromal cells; format: functional, cell-based; settings: OPM-2, 48 h; outline: as §2
PC-3 [25] = assay: Cytotoxicity against human PC3 cells after 48 hrs by luminometric analysis in presence of HS5 bone marrow stromal cells; format: functional, cell-based; settings: PC-3, 48 h; outline: as §2
RPMI-8226 [26] = assay: Cytotoxicity against human RPMI8226 cells after 48 hrs by luminometric analysis in presence of HS5 bone marrow stromal cells; format: functional, cell-based; settings: RPMI-8226, 48 h; outline: as §2
NCI-H929 (Homo sapiens) [27] = assay: Cytotoxicity against human NCI-H929 cells after 48 hrs by luminometric analysis; settings: NCI-H929, 48 h
NCI-H929 (Homo sapiens) [28] = assay: Cytotoxicity against human NCI-H929 cells after 48 hrs by luminometric analysis in presence of HS5 bone marrow stromal cells; settings: NCI-H929, 48 h
[29] = Cytotoxicity against human HS5 cells after 48 hrs by luminometric analysis; format: cell-based; settings: HS5, 48 h
[30] = Cytotoxicity against human HOBIT cells after 48 hrs by luminometric analysis; format: cell-based
[31] = Cytotoxicity against human THLE3 cells after 48 hrs by luminometric analysis; format: cell-based; settings: THLE3, 48 h
[32] = Cytotoxicity against human SVGp12 cells after 48 hrs by luminometric analysis; format: cell-based; settings: SVGp12, 48 h
RPMI-8226 [33] = assay: Ratio of IC50 for human RPMI8226 cells in absence of HS5 bone marrow stromal cells to IC50 for human RPMI8226 in presence of HS5 bone marrow stromal cells; format: functional

SMILES | pIC50 [1] | pIC50 [2] | pIC50 (HT [3]) | pIC50 [5] | pIC50 (MDA-MB-231 [7]) | pIC50 [8] | pIC50 (OPM-2 [11]) | pIC50 (PC-3 [12]) | pIC50 (RPMI-8226 [13]) | pIC50 [14] | pIC50 [15] | pIC50 (HT [16]) | pIC50 [18] | pIC50 (MDA-MB-231 [20]) | pIC50 [21] | pIC50 (OPM-2 [24]) | pIC50 (PC-3 [25]) | pIC50 (RPMI-8226 [26]) | pIC50 (NCI-H929 (Homo sapiens) [27]) | pIC50 (NCI-H929 (Homo sapiens) [28]) | also measured
CC(=O)OC[C@]12Oc3c(-c4ccc5c(c4O)C(=O)C4=C(O)C[C@@H](C)[C@@H](OC(C)=O)[C@@]4(CO)O5)ccc(O)c3C(=O)C1=C(O)C[C@@H](C)[C@H]2OC(C)=O (relative stereo) | 4.82 | 4.91 | 4.97 | 4.84 | 4.36 | 4.43 | 4.90 | 3.91 | 4.89 | 4.67 | 4.98 | 5.00 | 4.62 | 4.47 | 4.33 | 4.98 | 4.18 | 5.05 | 4.26 | 4.45 | pIC50 [4]: 4.65; pIC50 (L-363 [6]): 4.18; pIC50 [9]: 4.51; pIC50 [10]: 4.73; pIC50 [17]: 4.25; pIC50 (L-363 [19]): 4.10; pIC50 [22]: 4.32; pIC50 [23]: 4.32
CC(=O)OC[C@]12Oc3cccc(O)c3C(=O)C1=C(O)C[C@@H](C)[C@H]2OC(C)=O (relative stereo) | 4.94 | 3.70 | 4.00 | 4.35 | 3.79 | 3.77 | 4.37 | 2.86 | 4.15 | 4.62 | 4.41 | 4.46 | 4.02 | 3.93 | 3.73 | 4.35 | 3.67 | 4.47 | 3.73 | 4.02 | pIC50 [4]: 3.82; pIC50 (L-363 [6]): 3.33; pIC50 [9]: 2.79; pIC50 [10]: 3.80; pIC50 [17]: 3.70; pIC50 (L-363 [19]): 3.70; pIC50 [22]: 3.53; pIC50 [23]: 3.42
CC(=O)O[C@@H]1[C@H](C)CC(O)=C2C(=O)c3c(ccc(-c4ccc5c(c4O)C(=O)C4=C(O)C[C@@H](C)[C@@H](OC(C)=O)[C@@]4(CO)O5)c3O)O[C@@]21CO [DICERANDROL A] | 4.64 | 4.81 |  | 4.61 | 4.36 | 4.54 |  | 4.00 |  | 4.43 | 4.83 |  | 4.33 | 4.42 | 4.48 |  | 4.14 |  | 4.37 | 4.64 | 
CC(=O)OC[C@]12Oc3ccc(-c4ccc5c(c4O)C(=O)C4=C(O)C[C@@H](C)[C@@H](OC(C)=O)[C@@]4(CO)O5)c(O)c3C(=O)C1=C(O)C[C@@H](C)[C@H]2OC(C)=O [DICERANDROL B] | 5.66 | 5.80 | 5.92 | 5.57 | 5.07 | 5.14 | 5.72 | 4.47 | 5.62 | 5.64 | 5.89 | 5.89 | 5.44 | 5.26 | 5.10 | 5.82 | 4.85 | 5.92 | 4.99 | 5.47 | pIC50 [4]: 5.26; pIC50 (L-363 [6]): 4.78; pIC50 [9]: 5.34; pIC50 [10]: 5.55; pIC50 [17]: 5.03; pIC50 [22]: 5.28; pIC50 [23]: 5.24; pIC50 [29]: 4.89; pIC50 [30]: 5.04; pIC50 [31]: 5.00; pIC50 [32]: 4.86; Ratio IC50 (RPMI-8226 [33]): 2
CC(=O)OC[C@]12Oc3ccc(-c4ccc5c(c4O)C(=O)C4=C(O)C[C@@H](C)[C@@H](OC(C)=O)[C@@]4(COC(C)=O)O5)c(O)c3C(=O)C1=C(O)C[C@@H](C)[C@H]2OC(C)=O [DICERANDROL C] | 5.00 | 5.46 | 5.68 | 5.15 | 4.74 | 4.83 | 5.32 | 3.92 | 5.32 | 4.86 | 5.48 | 5.40 | 4.84 | 4.88 | 4.68 | 5.12 | 4.34 | 5.55 | 4.97 | 5.27 | 
